*1 amine or outer side, *2 acyl side, *3 side chain or, on linkers, in order; H or OH if unused. Where a SMILES comes first, the peptide text is derived from it. Bridges are numbered along the chain shown (N, C = ends). Where no end group is shown, it is not given here. [ ]: non-standard residue; d: D form. X1 = O=C(O)C[C@@H](C(=O)[*:2])N(CCCCN[*:3])[*:1]; X2 = C[C@@H](C(=O)[*:2])N(CCCCN[*:3])[*:1]; CO = O=C([*:1])[*:2]
How the values were obtained:
primary mouse BMCs = assay: In vitro OC differentiation, primary mouse BMCs; type: cell-based; details: SE ligand 65–79*0401 29 μM, Fig. 1J
Method in brief: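 Primary bone marrow cells from mouse femurs and tibias were plated at 2 × 10^5/well in MEM with 10% FBS and penicillin/streptomycin. They received 10 ng/ml M-CSF alone for 2 d, then 4 d more with 10 ng/ml M-CSF plus 20 ng/ml RANKL, with or without SE ligand 65–79*0401 (29 μM). Cultures were fixed and TRAP-stained. TRAP-positive cells with more than three nuclei were counted. Results are mean ± SEM; Student's t-test.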

DBA/1 mice with CIA = assay: Collagen-induced arthritis; type: in vivo, mouse; details: disease amelioration at ng/kg-range doses; comparison with ref 24–26
[1] = target: T1, SE-activated NO signaling (Mus musculus, UniProt P14211); assay: SE ligand-activated NO signaling assay; type: cell-based; details: Linear DKCLA 170 μM, SE ligand 65–79*0401 57 μM, Fig. 1F
T1 sequence (P14211 18-416): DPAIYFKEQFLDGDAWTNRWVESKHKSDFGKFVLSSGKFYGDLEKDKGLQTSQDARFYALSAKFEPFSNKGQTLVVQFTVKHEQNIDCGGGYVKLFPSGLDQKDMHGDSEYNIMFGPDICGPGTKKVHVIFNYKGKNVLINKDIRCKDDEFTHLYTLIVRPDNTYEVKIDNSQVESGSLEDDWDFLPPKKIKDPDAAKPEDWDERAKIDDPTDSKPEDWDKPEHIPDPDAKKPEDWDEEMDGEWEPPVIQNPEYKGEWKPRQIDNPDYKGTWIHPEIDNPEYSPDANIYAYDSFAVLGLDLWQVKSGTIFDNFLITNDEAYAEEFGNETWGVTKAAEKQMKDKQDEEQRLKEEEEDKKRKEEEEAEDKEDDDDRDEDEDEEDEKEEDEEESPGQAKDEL

recombinant mouse CRT = target: T2, recombinant mouse CRT (Mus musculus, UniProt P14211); assay: SPR direct interaction with CRT; type: binding; details: immobilized recombinant CRT, Fig. 1A
T2 sequence (P14211 18-416): T1 sequence (P14211 18-416)
Method in brief: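 Direct binding was measured by SPR on a CM5 chip preconditioned with NaOH, HCl and SDS pulses and activated with EDC/NHS. Recombinant mouse CRT was amine-coupled at 100 μg/ml (about 5500 RU), then ethanolamine-blocked. Analytes were injected at various concentrations at 25°C and 10 μl/min in HEPES pH 7.4 buffer with KCl, CaCl2, ZnCl2 and P-20. Signal was read in real time as resonance units.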

| Interaction with CRT (SPR) (recombinant mouse CRT) | Compound | Incremental SE-activated OC differentiation (primary mouse BMCs) | In vivo potency in CIA relative to emerging drugs (mg/kg-range doses) (DBA/1 mice with CIA) | Inhibition of SE ligand-activated NO signaling [1] |
| --- | --- | --- | --- | --- |
|  | CC(C)C[C@@H]1NC(=O)[C@H](CS)NC(=O)[C@H](CCCCN)NC(=O)[C@H](CC(=O)O)N(C(=O)[C@@H](N)Cc2c[nH]c3ccccc23)CCCCNC(=O)NCCCCN([C@@H](C)C(N)=O)C1=O [HS(4–4)c Trp] (H-W[X1]KCL[X2]-NH2; linker 2-6 via CO; N-terminus and C-terminus assumed) | significantly inhibited | 1,000,000 fold |  |
| interacted with CRT | Ac-DKCLA (N-terminus assumed) [DKCLA] |  |  | specifically blocked SE ligand-activated NO signaling |

Reference: paper PMC4784479 (Arthritis & rheumatology (Hoboken, N.J.), 2015)
